# Experimental data of several laboratories.
# Each line is one published result; the experiments were not run side by side.
# Cell line: K562
# Effect on: cell growth or viability
SMILES,assay,conditions,endpoint,value
CNC(=O)c1cc(OC)cc2c(N3CCc4c(cc(Cn5ccnc5)cc4-c4cn(C)nc4C(F)(F)F)C3=O)ccnc12,ATP luminescence,5 days,GI50,9700 nM
COc1ccccc1S(=O)(=O)Nc1ccc2c(c1)CN(C)C(=O)N2,ATP luminescence,,GI50,> 20000 nM
CCCCCCCCC1=CC2C=CC=CC1C2C1CCCCC1=O (centres unmarked),flow cytometry,,IC50,41 nM
COc1cccc(Oc2ccccc2NC(=O)CNC(=O)c2cccc3ccccc23)c1,SRB,48 h,GI50,129 nM
COc1ccc(C(=O)/C=C/c2cccc3ccccc23)cc1S(N)(=O)=O,SRB,48 h,GI50,1700 nM
COc1ccc2nccc(N3CCc4c(cc(Cn5ccnc5)cc4-c4cn(C)nc4C(F)(F)F)C3=O)c2c1,ATP luminescence,5 days,GI50,13000 nM
COC(=O)CCC1=CC2C=CC=CC1C2C1CCCCC1=O (centres unmarked),flow cytometry,,IC50,62 nM
COc1ccc(C(=O)/C=C/c2ccc3c(c2)OCCO3)cc1S(N)(=O)=O,SRB,10 µM,inhibition,83%
